Data taken from ChEMBL document CHEMBL1148393, “SAR studies of dihydro-beta-agarofuran sesquiterpenes as inhibitors of the multidrug-resistance phenotype in a Leishmania tropica line overexpressing a P-glycoprotein-like transporter” (J Med Chem, 2004).

Key:
Type in all cases: functional
[1] = tested on: Leishmania tropica; assay: Percentage of growth inhibition of multidrug resistance Leishmania tropica Lines at 15 uM
Summary of the method: (§1)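 Log-phase MDR promastigotes were plated at 3 × 10⁵ cells/well in RPMI 1640-modified medium with 20% FBS and 150 µM DNM. Sesquiterpenes (DMSO stocks diluted in medium) were added and cells kept 72 h at 28 °C. MTT was added for 4 h, formazan dissolved in 20% SDS and A540 read. Growth inhibition is relative to DNM-treated controls without modulator.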

[2] = tested on: Leishmania tropica; assay: Percentage of growth inhibition of multidrug resistance Leishmania tropica Lines at 1 uM.; summary of the method: as §1
[3] = tested on: Leishmania tropica; assay: (§2) Percentage of growth inhibition of wild type Leishmania tropica lines at 15 uM
Summary of the method: (§3)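 Intrinsic toxicity on the wild-type L. tropica LRC clone, with no DNM present. Log-phase promastigotes were plated at 3 × 10⁵ cells/well in RPMI 1640-modified medium with 20% FBS, with sesquiterpene diluted from DMSO stocks, for 72 h at 28 °C. MTT was added for 4 h, then 20% SDS, and A540 read. Percent growth inhibition is taken against untreated control absorbance.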

[4] = tested on: Leishmania tropica; assay: Percentage of growth inhibition of wild type Leishmania tropica Lines at 3 uM.; summary of the method: as §3
[5] = tested on: Leishmania tropica; assay: Percentage of growth inhibition of wild type Leishmania tropica Lines at 7 uM.; summary of the method: as §3
[6] = tested on: Leishmania tropica; assay: Percentage of growth inhibition of multidrug resistance Leishmania tropica Lines at 7 uM.; summary of the method: as §1
[7] = tested on: Leishmania tropica; assay: Percent growth inhibition of wild type Leishmania tropica at 1 uM; summary of the method: as §3
[8] = tested on: Leishmania tropica; assay: Percentage of growth inhibition of multidrug resistance Leishmania tropica Lines at 3 uM; summary of the method: as §1
[9] = tested on: Leishmania tropica; assay: as §2; remark: listed apart in the source
Summary of the method: (§4)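 WT L. tropica LRC-strain promastigotes (log phase, RPMI 1640-modified medium + 20% heat-inactivated FBS, 28 °C) seeded at 3 × 10⁵ cells/well and exposed without DNM to sesquiterpenes diluted from DMSO stocks. After 72 h at 28 °C, MTT (5 mg/mL in PBS) was added for 4 h, formazan dissolved in 20% SDS, A540 read. Growth inhibition (%) calculated relative to untreated control absorbance.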

[10] = tested on: Leishmania tropica; assay: Percentage of growth inhibition of multidrug resistance Leishmania tropica Lines at 7 uM; Value ranges from 0 to 6%; summary of the method: as §1
[11] = tested on: Leishmania tropica; assay: Percentage of growth inhibition of multidrug resistance Leishmania tropica Lines at 3 uM.; summary of the method: as §1
[12] = tested on: Leishmania tropica; assay: Percentage of growth inhibition of wild type Leishmania tropica Lines at 3 uM; summary of the method: as §4
[13] = tested on: Leishmania tropica; assay: Percentage of growth inhibition of wild type Leishmania tropica Lines at 7 uM; summary of the method: as §4
[14] = tested on: Leishmania tropica; assay: Percentage of growth inhibition of multidrug resistance Leishmania tropica Lines at 1 uM; summary of the method: as §1

SMILES	inhibition at 15 µM [1]	inhibition at 1 µM [2]	inhibition at 15 µM [3]	inhibition at 3 µM [4]	inhibition at 7 µM [5]	inhibition at 7 µM [6]	inhibition at 1 µM [7]	inhibition at 3 µM [8]	inhibition at 15 µM [9]	inhibition at 7 µM [10]	inhibition at 3 µM [11]	inhibition at 3 µM [12]	inhibition at 7 µM [13]	inhibition at 1 µM [14]
CCCCCCCCCCCC(=O)O[C@@H]1C2C[C@H](OC(=O)c3ccco3)[C@]3(C)[C@@H](OC(C)=O)[C@@H](OC(C)=O)C[C@](C)(O)C13OC2(C)C (stereo partly specified)	80.5%	< 6%	< 6%	< 6%	< 6%	29.2%	< 6%	8.8%	–	–	–	–	–	–
CC(=O)O[C@H]1[C@@H](OC(=O)c2ccccc2)C[C@](C)(O)C23OC(C)(C)C(C[C@H](OC(=O)c4ccco4)[C@]12C)[C@H]3O (stereo partly specified)	81.9%	< 6%	–	< 6%	< 6%	41.1%	< 6%	11.1%	8%	–	–	–	–	–
CC(=O)O[C@H]1C[C@](C)(O)C23OC(C)(C)C(C[C@H](OC(=O)c4ccco4)[C@]2(C)[C@H]1OC(C)=O)[C@H]3OC(=O)C(F)(F)F (stereo partly specified)	7.1%	< 6%	< 6%	< 6%	< 6%	–	< 6%	–	–	6%	6%	–	–	–
CC(=O)O[C@H]1[C@@H](OC(=O)c2ccccc2)C[C@](C)(O)C23OC(C)(C)C(C[C@H](OC(=O)c4ccco4)[C@]12C)[C@H]3OC(=O)c1ccco1 (stereo partly specified)	92.7%	–	–	–	–	93.7%	< 6%	74.8%	35.3%	–	–	16.5%	21.4%	11.7%
CC(=O)O[C@H]1[C@@H](OC(=O)c2ccco2)C[C@](C)(O)C23OC(C)(C)C(C[C@H](OC(=O)c4ccco4)[C@]12C)[C@H]3O (stereo partly specified)	44.5%	< 6%	< 6%	< 6%	< 6%	28.5%	< 6%	–	–	–	< 6%	–	–	–
COc1ccc(C(=O)O[C@@H]2C3C[C@H](OC(=O)c4ccco4)[C@]4(C)[C@@H](OC(C)=O)[C@@H](OC(C)=O)C[C@](C)(O)C24OC3(C)C)cc1 (stereo partly specified)	98.4%	–	–	< 6%	< 6%	85%	< 6%	35.4%	17.2%	–	–	–	–	11.9%
CCCCCCCCCCCC(=O)O[C@@H]1C2C[C@H](OC(=O)c3ccco3)[C@]3(C)[C@@H](OC(C)=O)[C@@H](OC(=O)c4ccccc4)C[C@](C)(O)C13OC2(C)C (stereo partly specified)	9.2%	< 6%	< 6%	< 6%	< 6%	–	< 6%	–	–	6%	6%	–	–	–
CC(=O)O[C@H]1[C@@H](OC(=O)c2ccccc2)C[C@](C)(O)C23OC(C)(C)C(C[C@H](OC(=O)c4ccco4)[C@]12C)[C@H]3OC(=O)C(C)(C)C (stereo partly specified)	77.6%	< 6%	< 6%	< 6%	< 6%	25.9%	< 6%	–	–	–	11.2%	–	–	–
CC(=O)O[C@H]1[C@@H](OC(=O)c2ccccc2)C[C@](C)(O)C23OC(C)(C)C(C[C@H](OC(=O)c4ccco4)[C@]12C)[C@H]3OC(=O)C(F)(F)F (stereo partly specified)	36.9%	< 6%	< 6%	< 6%	< 6%	9.7%	< 6%	–	–	–	< 6%	–	–	–
CC(=O)O[C@@H]1C2C[C@H](OC(=O)c3ccco3)[C@]3(C)[C@@H](OC(C)=O)[C@@H](OC(=O)c4ccccc4)C[C@](C)(O)C13OC2(C)C (stereo partly specified)	45%	< 6%	< 6%	< 6%	< 6%	14.3%	< 6%	–	–	–	6%	–	–	–
CC(=O)O[C@H]1C[C@](C)(O)C23OC(C)(C)C(C[C@H](OC(=O)c4ccco4)[C@]2(C)[C@H]1OC(C)=O)[C@H]3OC(=O)C(C)(C)C (stereo partly specified)	96.7%	–	< 6%	< 6%	< 6%	82.5%	< 6%	44.5%	–	–	–	–	–	18.1%
CC(=O)O[C@H]1[C@@H](OC(=O)c2ccco2)C[C@](C)(O)C23OC(C)(C)C(C[C@H](OC(=O)c4ccco4)[C@]12C)[C@H]3OC(=O)c1ccco1 (stereo partly specified)	93.5%	–	–	–	–	86.2%	< 6%	52.9%	23.4%	–	–	13.8%	18.1%	10%
CC(=O)O[C@H]1C[C@](C)(O)C23OC(C)(C)C(C[C@H](OC(=O)c4ccco4)[C@]2(C)[C@H]1OC(C)=O)[C@H]3O (stereo partly specified)	10.9%	< 6%	< 6%	< 6%	< 6%	–	< 6%	–	–	6%	< 6%	–	–	–
CC(=O)O[C@H]1C[C@](C)(O)C23OC(C)(C)C(C[C@H](OC(=O)c4ccco4)[C@]2(C)[C@H]1OC(C)=O)[C@H]3OC(=O)c1ccc([N+](=O)[O-])cc1 (stereo partly specified)	59.5%	< 6%	< 6%	< 6%	< 6%	15.5%	< 6%	–	–	–	6%	–	–	–
CC(=O)O[C@H]1C[C@](C)(O)C23OC(C)(C)C(C[C@H](OC(=O)c4ccco4)[C@]2(C)[C@H]1OC(C)=O)[C@H]3OC(C)=O (stereo partly specified)	50.6%	< 6%	< 6%	< 6%	< 6%	17.1%	< 6%	–	–	–	< 6%	–	–	–
CC(=O)O[C@H]1[C@@H](O)C[C@](C)(O)C23OC(C)(C)C(C[C@H](OC(=O)c4ccco4)[C@]12C)[C@H]3OC(=O)c1ccco1 (stereo partly specified)	28.7%	< 6%	< 6%	< 6%	< 6%	9.1%	< 6%	–	–	–	6%	–	–	–
CC(=O)O[C@H]1CC[C@](C)(O)C23OC(C)(C)C(C[C@H](OC(=O)c4ccco4)[C@]12C)[C@H]3OC(=O)c1ccco1 (stereo partly specified)	89.9%	–	–	–	–	89%	< 6%	66.9%	24.6%	–	–	14.8%	16.4%	20.3%
